Data published in ChEMBL document CHEMBL1938299, “Quinolinone-based agonists of S1P₁: use of a N-scan SAR strategy to optimize in vitro and in vivo activity” (Bioorg Med Chem Lett, 2012).
≈ marks a conversion by molar mass, not a printed value.

Assays:
[1] = molecular target: T1, Sphingosine 1-phosphate receptor 1 (Homo sapiens, UniProt P21453); test: Agonist activity at human S1P1 receptor expressed in human U2OS cells co-expressing eGFP assessed as receptor internalization into cytoplasm using Hoechst dye staining; format: functional, cell-based
T1 sequence (P21453 whole entry): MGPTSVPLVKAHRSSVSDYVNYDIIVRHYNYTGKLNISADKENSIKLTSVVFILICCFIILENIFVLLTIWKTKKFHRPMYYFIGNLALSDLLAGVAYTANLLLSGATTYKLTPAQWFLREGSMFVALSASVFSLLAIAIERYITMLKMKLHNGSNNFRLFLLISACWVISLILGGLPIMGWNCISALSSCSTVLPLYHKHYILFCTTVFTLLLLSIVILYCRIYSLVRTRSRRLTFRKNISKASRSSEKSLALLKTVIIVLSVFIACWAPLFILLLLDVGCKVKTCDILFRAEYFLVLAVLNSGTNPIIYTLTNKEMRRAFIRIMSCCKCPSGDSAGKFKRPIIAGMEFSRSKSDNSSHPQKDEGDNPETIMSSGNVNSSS

[2] = Solubility of the compound in 0.010 M aqueous hydrogen chloride at pH 7.4; format: physicochemical; settings: in the assay text read “hydrogen chloride” for “hydrogen chloride at pH 7.4”
Method in brief: (§1)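 Compound solubility measured separately in 0.010 M aqueous HCl, in PBS at pH 7.4, and in simulated intestinal fluid.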

[3] = Solubility of the compound in phosphate-buffered saline at pH 7.4; format: physicochemical; method in brief: as §1
[4] = Solubility of the compound in simulated intestinal fluid at pH 7.4; format: physicochemical; method in brief: as §1
[5] = Apparent permeability of the compound in pig LLC-PK1 cells; format: ADME, cell-based, Sus scrofa
Method in brief: (§2)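 LLC-PK1 porcine proximal tubule cell monolayers; apparent permeability (Papp) of test compound through the cells measured, along with efflux ratio.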

[6] = Efflux ratio of permeability in pig LLC-PK1 cells; format: ADME, cell-based, Sus scrofa; method in brief: as §2
[7] = Intrinsic clearance in rat liver microsomes assessed per mg of protein after 30 mins; format: ADME, Microsome; settings: read-out: CLH
Method in brief: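 Test compound incubated with rat liver microsomes for 30 min. Percent turnover measured and used to estimate intrinsic clearance.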

[8] = molecular target: T2, Sphingosine 1-phosphate receptor 3 (Homo sapiens, UniProt Q99500); test: Agonist activity at human S1P3 receptor expressed in CHO-K1 cells co-expressing Gq/i5 G-protein assessed as calcium mobilization by FLIPR assay; format: functional, cell-based
T2 sequence (Q99500 whole entry): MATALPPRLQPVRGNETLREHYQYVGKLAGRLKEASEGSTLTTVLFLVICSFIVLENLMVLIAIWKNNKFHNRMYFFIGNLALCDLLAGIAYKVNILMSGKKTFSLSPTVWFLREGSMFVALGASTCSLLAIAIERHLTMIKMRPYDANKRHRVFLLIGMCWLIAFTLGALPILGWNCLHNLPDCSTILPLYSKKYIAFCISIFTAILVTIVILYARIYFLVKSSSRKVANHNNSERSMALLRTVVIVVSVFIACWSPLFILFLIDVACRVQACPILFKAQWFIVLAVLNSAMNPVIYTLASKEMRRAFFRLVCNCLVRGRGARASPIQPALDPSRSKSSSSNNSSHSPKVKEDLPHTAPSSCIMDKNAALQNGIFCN

[9] = molecular target: T1, Sphingosine 1-phosphate receptor 1; test: Agonist activity at human S1P1 receptor expressed in human U2OS cells co-expressing eGFP assessed as receptor internalization into cytoplasm using Hoechst dye staining relative to 1-(4-(6-benzylbenzofuran-2-yl)-3- fluorobenzyl)azetidine-3-carboxylic acid; format: functional, cell-based
[10] = tested on: Rattus norvegicus; test: Immunosuppressive activity in Lewis rat assessed as reduction in circulating peripheral lymphocyte count at 1 mg/kg, po after 24 hrs relative to control; format: functional; set-up: scale not given: the % may be the effect or the level left
Method in brief: (§3)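 Female Lewis rats (N = 5/group) given a single oral dose (0.30, 1.0 or 3.0 mg/kg) in 20% Captisol or HPBCD, 1% HPMC, 1% Pluronic F68, pH 2.0 with MSA. At 24 h, blood lymphocytes were counted as percent of vehicle control and total plasma compound measured. Significance by ANOVA/Dunnett's test versus vehicle.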

[11] = Plasma concentration in Lewis rat at 1 mg/kg, po after 24 hrs; format: ADME, organism-based; set-up: dose 1 mg/kg, route oral; method in brief: as §3
[12] = molecular target: T2, Sphingosine 1-phosphate receptor 3; test: Agonist activity at human S1P3 receptor expressed in CHO-K1 cells co-expressing Gq/i5 G-protein assessed as calcium mobilization by FLIPR assay relative to S1P; format: functional, cell-based
Method in brief: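 Ca2+ mobilization in CHO-K1 cells expressing hS1P3 and a chimeric Gq/i5 G-protein. Efficacy expressed as % relative to S1P; compounds not reaching >10% of control activity reported as greater than the highest concentration tested.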

Structure (SMILES)	EC50 [1]	solubility [2]	solubility [3]	solubility [4]	Papp [5]	efflux ratio [6]	microsomal CLint [7]	EC50 [8]	Efficacy [9]	concentration at 24 h [11]	Efficacy [12]	Activity [10]
Cn1cc(C(=O)Nc2ccc(-c3cccnc3)c(C(F)(F)F)c2)c(=O)c2ccccc21	0.31 µM	23 µg/mL (≈ 54.3 µM)	< 1 µg/mL	6.7 µg/mL (≈ 15.8 µM)	18 ×10⁻⁶ cm/s	1.6	18 µL/min/mg	> 2.5 µM	110%			
Cn1cc(C(=O)Nc2ccc(-c3ccccn3)c(C(F)(F)F)c2)c(=O)c2cnccc21	0.2 µM	120 µg/mL (≈ 283 µM)	< 1 µg/mL	6.7 µg/mL (≈ 15.8 µM)	16 ×10⁻⁶ cm/s	1	15 µL/min/mg	> 2.5 µM	100%	150 ng/mL		-32%
Cn1cc(C(=O)Nc2ccc(-c3ccccn3)c(C(F)(F)F)n2)c(=O)c2cnccc21	0.21 µM	> 200 µg/mL	3 µg/mL (≈ 7.05 µM)	5.8 µg/mL (≈ 13.6 µM)	15 ×10⁻⁶ cm/s	1	< 14 µL/min/mg	> 2.5 µM	130%	140 ng/mL		-32%
CCCCCCCCc1ccc(CC[C@](N)(CO)COP(=O)(O)O)cc1											35%	
Cn1nc(C(=O)Nc2ccc(-c3ccccc3)c(C(F)(F)F)c2)c(=O)c2ccccc21	0.041 µM	< 1 µg/mL	1.6 µg/mL (≈ 3.78 µM)	12 µg/mL (≈ 28.3 µM)	2.3 ×10⁻⁶ cm/s	1.2	< 14 µL/min/mg	> 2.5 µM	130%	9.7 ng/mL		6%
Cn1cc(C(=O)Nc2ccc(-c3ccccc3)c(C(F)(F)F)c2)c(=O)c2ncccc21	4.1 µM				16 ×10⁻⁶ cm/s	1.4	< 14 µL/min/mg	> 2.5 µM	86%			

Now from value to compound, other results behind:

EC50 [1]	solubility [2]	solubility [3]	solubility [4]	Papp [5]	efflux ratio [6]	microsomal CLint [7]	EC50 [8]	Efficacy [9]	concentration at 24 h [11]	Efficacy [12]	Structure (SMILES)	Activity [10]
0.029 µM	< 1 µg/mL	2.6 µg/mL (≈ 6.14 µM)	6.1 µg/mL (≈ 14.4 µM)	3.4 ×10⁻⁶ cm/s	1	< 14 µL/min/mg	> 2.5 µM	120%	140 ng/mL		Cn1cc(C(=O)Nc2ccc(-c3ccccc3)c(C(F)(F)F)c2)c(=O)c2ccncc21	-36%
0.45 µM	6.4 µg/mL (≈ 15.1 µM)	7.9 µg/mL (≈ 18.7 µM)	12 µg/mL (≈ 28.3 µM)	15 ×10⁻⁶ cm/s	1.5	44 µL/min/mg	> 2.5 µM	110%			Cn1cc(C(=O)Nc2ccc(-c3ccncc3)c(C(F)(F)F)c2)c(=O)c2ccccc21	
0.042 µM	< 1 µg/mL	< 1 µg/mL	2.3 µg/mL (≈ 5.43 µM)	< 1 ×10⁻⁶ cm/s		< 14 µL/min/mg	> 2.5 µM	120%	1.3 ng/mL		Cn1cc(C(=O)Nc2ccc(-c3ccccc3)c(C(F)(F)F)n2)c(=O)c2ccccc21	7%
0.06 µM	12 µg/mL (≈ 28.3 µM)	< 1 µg/mL	5.2 µg/mL (≈ 12.3 µM)	11 ×10⁻⁶ cm/s	0.8	< 14 µL/min/mg	> 2.5 µM	110%	5.1 ng/mL		Cn1cc(C(=O)Nc2ccc(-c3ccccn3)c(C(F)(F)F)c2)c(=O)c2ccccc21	25%
